High-throughput results as filed in PubChem BioAssay.
M4 ag = agonists of human muscarinic M4 receptor (CHRM4) | P08173 | 360,000 compounds, 0.14% hits | activation, % at 3 µM | CHO-K1 hM4/Gqi5, Fluo-8 calcium fluorescence; vehicle 0%, full acetylcholine response 100%;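 active means activation above the run mean over all test wells plus 3 SD, cut at about 32% in these data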;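 further: peak over basal fluorescence ratio per well then scaled between controls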
CHRM4 PAM = CHRM4 positive allosteric modulation. CHO-K1 hM4/Gqi5, Fluo-8 calcium fluorescence, ACh EC20; 0% = ACh EC20, 100% = maximal ACh. activation, % at 3 µM. 360,000 compounds, 0.4% hits;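 active means activation above its plate's cutoff, the mean activation of sample wells plus 3 SD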
TAAR1 ag = agonists of human TAAR1. Q96RJ0. CHO RD-HGA16 TAAR1, Fluo-8 calcium fluorescence; vehicle wells 0%, saturating PEA agonist 100%. activation, % at 3 µM. 360,000 compounds, 0.99% hits;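 active means activation above the mean activation of all test compounds in the run plus 3 SD, cut at about 38% in these data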
Target sequence (Q96RJ0 whole entry, looked up): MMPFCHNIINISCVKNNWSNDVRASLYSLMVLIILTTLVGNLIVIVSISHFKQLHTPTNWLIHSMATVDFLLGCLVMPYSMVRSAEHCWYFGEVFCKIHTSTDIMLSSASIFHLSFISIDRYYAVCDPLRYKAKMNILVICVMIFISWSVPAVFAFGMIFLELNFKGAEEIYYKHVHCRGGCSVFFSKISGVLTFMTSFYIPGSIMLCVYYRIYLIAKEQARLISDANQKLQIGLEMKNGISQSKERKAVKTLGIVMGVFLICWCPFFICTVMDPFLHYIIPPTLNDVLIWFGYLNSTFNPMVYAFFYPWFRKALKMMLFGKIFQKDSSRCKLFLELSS
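Repeats: no replicates (n 1) | Material: CHO-derived RD-HGA16 cells with stable Gα16 and human TAAR1 | Technique: Kinetic Fluo-8 calcium fluorescence | Schedule: 17-24 h seeding, 75 min 37 °C dye, 30 min RT | Evaluation: % activation from peak over basal fluorescence ratio, DMSO-to-PEA scaled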
TAAR1 antag = human TAAR1 antagonism. 360,000 compounds, 1.5% hits. inhibition, % at 3 µM. CHO RD-HGA16 TAAR1, Fluo-8 calcium fluorescence, antagonist;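 active means inhibition above a per-plate cutoff, the mean inhibition of test compounds on that plate plus 3 SD, cut at about 49% in these data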
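Test system: hTAAR1-expressing CHO RD-HGA16 cells, Gα16-coupled; Probe or stimulus: EC80 β-phenethylamine stimulus; Compound dosing: single nominal final test compound concentration of 3 µM; Timing: 140 s kinetic read after compound, 140 s after agonist; Signal: Fluo-8 calcium-sensitive fluorescence; Measure: % inhibition of agonist calcium response; Controls: DMSO and EC80 PEA controls.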
CHRM4 antagonist = antagonists of human muscarinic M4 receptor (CHRM4). 360,000 compounds, 0.73% hits. AID 624125. CHO-hM4 cells, ACh EC80, Fluo-8 calcium fluorescence. P08173. inhibition, % at 3 µM;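 active means inhibition above its plate's cutoff, the mean inhibition of sample wells plus 3 SD, cut at about 27% in these data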
Numbers stand for hits. Compounds with a hit are over-represented: about 3% of the library has one in this group of screens.

For COc1ccc(-n2nnnc2SCC(=O)Nc2nnc(C)s2)cc1 the results were M4 ag inactive, CHRM4 PAM inactive, TAAR1 ag inactive, TAAR1 antag inactive and CHRM4 antagonist inactive.
CSCC[C@H](NC(=O)c1ccc2ccccc2c1)C(=O)N1CCC2(CC1)NCCc1[nH]cnc12 was read as M4 ag inactive, CHRM4 PAM inactive, TAAR1 ag inactive, TAAR1 antag inactive and CHRM4 antagonist inactive.
Screening CC(C)[C@@H](NC(=O)OC(C)(C)C)c1cc(C(=O)c2c(-c3ccccc3)[nH]c3ccccc23)c(N)s1 returned M4 ag inactive, CHRM4 PAM inactive, TAAR1 ag inactive, TAAR1 antag inactive and CHRM4 antagonist inactive.
`O=c1cc(CO)[nH]nc1CO` gave M4 ag inactive, CHRM4 PAM inactive, TAAR1 ag inactive, TAAR1 antag inactive and CHRM4 antagonist inactive.
O=c1[nH]c2ccc(Cl)cc2c(-c2ccccc2)c1SC(=S)N1CCOCC1 was read as M4 ag inactive, CHRM4 PAM inactive, TAAR1 ag inactive, TAAR1 antag 55.8 and CHRM4 antagonist inactive.
`CC(C)CCNC(=O)C(c1cccnc1)N(CCc1ccccc1)C(=O)Cn1nnc2ccccc21` (configuration not stated) gave M4 ag inactive, CHRM4 PAM inactive, TAAR1 ag 39, TAAR1 antag inactive and CHRM4 antagonist inactive.
`CCn1nc(C(=O)OCC(=O)c2ccc(F)cc2)c2ccccc2c1=O` gave M4 ag inactive, CHRM4 PAM 28, TAAR1 ag inactive, TAAR1 antag inactive and CHRM4 antagonist inactive.
For Nc1c(-c2ccccc2)c(CSc2nc3ccccc3[nH]2)nn1-c1ccc(C(=O)O)cc1 the results were M4 ag inactive, CHRM4 PAM 24, TAAR1 ag inactive, TAAR1 antag inactive and CHRM4 antagonist inactive.
For O=C(N/N=C\c1c(F)c(F)c(F)c(F)c1F)c1ccc(-c2ccccc2)cc1 the results were M4 ag inactive, CHRM4 PAM inactive, TAAR1 ag inactive, TAAR1 antag inactive and CHRM4 antagonist inactive.
For O=C(NCCc1ccccc1)c1ccc(NC(=O)C2CCCCC2)cc1 the results were M4 ag inactive, CHRM4 PAM inactive, TAAR1 ag inactive, TAAR1 antag 48.9 and CHRM4 antagonist inactive.
CC(C)(C)OC(=O)CC[C@@H](C(=O)NCCCCCCCCCCC(=O)N1CCN(C(=O)OC(C)(C)C)CC1)n1cc(CCCCCNC(=O)OC(C)(C)C)nn1 was read as M4 ag inactive, CHRM4 PAM inactive, TAAR1 ag inactive, TAAR1 antag inactive and CHRM4 antagonist inactive.
`COC(=O)c1[nH]c2ccc(F)cc2c1NS(=O)(=O)c1ccc(OC)cc1` gave M4 ag inactive, CHRM4 PAM inactive, TAAR1 ag inactive, TAAR1 antag inactive and CHRM4 antagonist 29.4.
Cn1cc(CNC(=O)C2CCC(=O)N(Cc3ccccc3F)C2)cn1 (configuration not stated) was read as M4 ag inactive, CHRM4 PAM 20.4, TAAR1 ag inactive, TAAR1 antag inactive and CHRM4 antagonist inactive.
`CC(C)C[C@H]1COc2c(Cl)cccc2S(=O)(=O)N1Cc1ccc(F)cc1F` gave TAAR1 ag inactive and TAAR1 antag inactive.
CC(C)(C)c1ccccc1OCC(=O)Nc1ccccc1C(=O)NCc1cccnc1 was read as M4 ag inactive, CHRM4 PAM inactive, TAAR1 ag inactive, TAAR1 antag 58 and CHRM4 antagonist inactive.
For O=Nc1ccccn1 the results were TAAR1 ag inactive and TAAR1 antag inactive.
CC1CCN(Cc2ccc(NC(=O)CC3Oc4ccccc4NC3=O)cc2)CC1 (configuration not stated) was read as M4 ag inactive, CHRM4 PAM inactive, TAAR1 ag inactive, TAAR1 antag inactive and CHRM4 antagonist 97.5.
For O=C(Nc1ccc2ccccc2c1)C(c1ccccc1)n1c(=O)c(-c2cc3ccccc3[nH]2)nc2ccccc21 (configuration not stated) the results were M4 ag inactive, CHRM4 PAM inactive, TAAR1 ag inactive, TAAR1 antag inactive and CHRM4 antagonist inactive.
Screening COc1cccc(NC(=O)Cn2nnc(C(=O)Nc3ccccc3)c2N)c1 returned M4 ag inactive, CHRM4 PAM inactive, TAAR1 ag inactive, TAAR1 antag inactive and CHRM4 antagonist inactive.
Cc1ccc(C(=O)NC(=S)NNC(=O)c2ccc([N+](=O)[O-])cc2)cc1 was read as M4 ag inactive, CHRM4 PAM inactive, TAAR1 ag inactive, TAAR1 antag inactive and CHRM4 antagonist inactive.
